Laboratory results as given in ChEMBL document CHEMBL3817823 (J Med Chem, 2016).
Active and inactive are the calls of the source. The calls are words filed in the database; no cut-off is given here.

Legend:
[1] = Oral bioavailability in rat by LC/MS/MS analysis; assay type: ADME, organism-based; settings: in vivo
[2] = Oral bioavailability in rat at 0.8 mg/kg by LC-MS/MS analysis; assay type: ADME, organism-based; settings: in vivo
[3] = molecular target: Histone-lysine N-methyltransferase PRDM9 (Homo sapiens) (UniProt Q9NQV7); assay: Inhibition of PRDM9 (unknown origin) at 1 to 50 uM by scintillation proximity assay
[4] = molecular target: Histone-lysine N-methyltransferase KMT5C (Homo sapiens) (UniProt Q86Y97); assay: Inhibition of SUV420H2 (unknown origin) at 1 to 50 uM by scintillation proximity assay
[5] = molecular target: Histone-lysine N-methyltransferase ASH1L (Homo sapiens) (UniProt Q9NR48); assay: Inhibition of ASH1L (unknown origin) at 1 to 50 uM by TCA precipitation assay
KYSE-150 = assay: Antitumor activity against human KYSE-150 cells xenografted in BALB/c mouse assessed as reduction in tumor area at 500 mg/kg, po administered qd in presence of doxorubicin relative to control; assay type: functional, organism-based
Outline: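 Mice carrying subcutaneous KYSE-150 xenografts; dosing began day 4 after inoculation. Arms: vehicle (Solutol/ethanol/water 1:1:8 iv qd, plus saline iv once at day 4), inhibitor 500 mg/kg po qd, doxorubicin 10 mg/kg iv once at day 4, or the combination. Tumor area tracked (mean ± SEM); final tumor weight gives T/C; Dunn's method versus vehicle.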

Histone-lysine N-methyltransferase PRDM9 (Homo sapiens), sequence (Q9NQV7 whole entry): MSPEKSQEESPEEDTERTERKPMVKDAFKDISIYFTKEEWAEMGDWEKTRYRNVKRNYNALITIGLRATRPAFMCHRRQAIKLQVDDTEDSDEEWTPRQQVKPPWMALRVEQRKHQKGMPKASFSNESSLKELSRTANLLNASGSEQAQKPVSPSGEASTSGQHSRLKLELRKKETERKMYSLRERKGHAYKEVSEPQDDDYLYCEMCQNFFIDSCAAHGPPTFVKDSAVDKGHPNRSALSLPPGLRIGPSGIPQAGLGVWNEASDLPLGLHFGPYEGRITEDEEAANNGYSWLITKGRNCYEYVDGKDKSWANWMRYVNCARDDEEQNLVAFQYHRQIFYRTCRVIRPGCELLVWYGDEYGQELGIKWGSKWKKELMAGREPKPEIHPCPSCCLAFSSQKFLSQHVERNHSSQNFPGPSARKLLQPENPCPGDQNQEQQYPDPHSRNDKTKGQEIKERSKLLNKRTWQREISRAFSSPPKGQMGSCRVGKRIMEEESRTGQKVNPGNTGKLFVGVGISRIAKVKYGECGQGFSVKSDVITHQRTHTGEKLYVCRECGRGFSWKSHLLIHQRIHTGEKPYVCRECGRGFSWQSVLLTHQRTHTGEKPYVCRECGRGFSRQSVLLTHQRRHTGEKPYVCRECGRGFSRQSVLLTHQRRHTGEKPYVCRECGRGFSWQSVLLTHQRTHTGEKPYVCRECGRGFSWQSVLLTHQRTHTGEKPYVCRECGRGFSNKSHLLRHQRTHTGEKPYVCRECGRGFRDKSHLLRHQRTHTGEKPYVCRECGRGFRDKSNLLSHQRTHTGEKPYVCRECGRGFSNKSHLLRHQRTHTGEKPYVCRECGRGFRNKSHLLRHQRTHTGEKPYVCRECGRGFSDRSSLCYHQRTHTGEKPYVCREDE
Histone-lysine N-methyltransferase KMT5C (Homo sapiens), sequence (Q86Y97 whole entry, looked up): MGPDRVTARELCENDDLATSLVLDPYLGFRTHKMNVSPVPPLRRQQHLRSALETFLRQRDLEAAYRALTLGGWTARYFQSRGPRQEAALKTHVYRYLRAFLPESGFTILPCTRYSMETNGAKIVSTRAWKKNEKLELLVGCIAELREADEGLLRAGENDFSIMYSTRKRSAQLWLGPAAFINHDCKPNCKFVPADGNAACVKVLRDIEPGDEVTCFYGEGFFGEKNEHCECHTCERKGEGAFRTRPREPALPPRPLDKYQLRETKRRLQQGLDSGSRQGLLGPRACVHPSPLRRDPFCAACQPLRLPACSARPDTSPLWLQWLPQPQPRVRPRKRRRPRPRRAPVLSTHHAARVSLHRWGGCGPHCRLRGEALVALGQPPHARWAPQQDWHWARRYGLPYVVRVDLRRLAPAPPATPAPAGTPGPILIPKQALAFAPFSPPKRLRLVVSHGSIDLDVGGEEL

CCN(C(=O)CO)[C@H]1CN(/C(=N\C#N)Nc2cccc(OC(F)F)c2)N=C1c1ccc(Cl)c(Cl)c1
bioavailability [1]: 24%
bioavailability [2]: 24%
inhibition [3]: inactive
inhibition [4]: inactive
inhibition [5]: inactive
Activity (KYSE-150): Active
